Screening results as filed in PubChem.
Only some compounds are listed: those with a hit (about 1.9% of all), similar ones and a draw of the others.
APP transl inh: APP translation inhibition | hit rate 0.82% among 190,000 | inhibition, % at 2 µM | SH-SY5Y APP 5'UTR-luciferase reporter, luminescence;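 active = inhibition above a set limit, derived from the sample mean plus 3 SD, cut at about 45% in these data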
Hep lipid drop: modulators of hepatic lipid droplet formation. hit rate 0.4% among 240,000. inhibition, % at 6.5 µM. AML12 mouse hepatocytes, oleate lipid droplets, BODIPY imaging;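 active = lipid droplet intensity inhibited by at least 50%, with more than 500 cells counted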
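System: AML12 hepatocytes (mouse). Probe or stimulus: oleic acid at 100 µM to induce lipid droplet formation. Times: overnight treatment with compound plus oleate. Detection: Image-based BODIPY and DAPI two-channel analysis. Evaluation: percent inhibition of filter-corrected integrated lipid droplet intensity per well.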
H9c2 TAG inh: reduces triacylglycerol accumulation in H9c2 cells | Nile Red lipid (TAG) fluorescence; cells loaded with 200 µM oleic acid | AID 651582 | hit rate 0.66% among 230,000 | inhibition, % at 12.5 µM;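 active = pattern-corrected inhibition of lipid staining of at least 50% with the nuclear-stain viability signal not falling by more than 50%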;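 note: 0% = DMSO wells and 100% = triacsin C control wells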
697 NFkB inh: lowers PMA/ionomycin-induced NF-kB signal in 697 B cells. inhibition, % at 4 µM. 697 B-cell NF-kB luciferase reporter, 16 h. hit rate 0.33% among 330,000; in the data active = inhibition above about 35%
aSyn 5UTR inh: 5' untranslated region of α-synuclein, MLPCN primary screen | inhibition, % (tested at 7.5 µM) | AID 1813 | alpha-synuclein 5'UTR reporter, inhibitor activity | hit rate 0.82% among 300,000; in the data active = inhibition above about 60%;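 note: H4 neuroglioblastoma cells stably carrying SNCA 5'UTR luciferase fusion; 0% = DMSO wells and 100% = positive control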
Jurkat NFkB inh: lowers PMA/ionomycin-induced NF-kB signal in Jurkat cells; PMA/ionomycin-induced NF-kB luciferase reporter, luminescence; inhibition, % at 4 µM; hit rate 0.53% among 330,000; AID 435003; in the data active = inhibition above about 50%
H9c2 TAG conf: confirmation of triacylglycerol accumulation inhibitors; shares compounds with H9c2 TAG inh; H9c2 lipid accumulation, Nile Red fluorescence; cells loaded with 200 µM oleic acid; inhibition, % at 12.5 µM; hit rate 71% among 990; AID 651629;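 active = mean inhibition across replicates of 40% or more; inactive = mean inhibition below 40%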;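 note: plate controls were DMSO only wells for no effect and Triacsin C treated wells for full effect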
Numbers without * were called inactive; ? = inconclusive; . = no result given.

SMILES	APP transl inh	Hep lipid drop	H9c2 TAG inh	697 NFkB inh	aSyn 5UTR inh	Jurkat NFkB inh	H9c2 TAG conf
Cc1cccc(N2CCN(C(=O)CCCn3c(=S)[nH]c4cc5c(cc4c3=O)OCO5)CC2)c1C	-6.9	.	53.8*	-38.4	29.1	0.1	38.2
COc1cc(OC)c(NS(=O)(=O)c2ccc(Cl)c(C(=O)OC(C)C(=O)N3CCCC3)c2)cc1Cl (stereo unspecified)	1.6	1.7	.	-14.2	-5.0	-0.4	.
CCCCCOc1ccc(NC(=O)CSc2cccc3cccnc23)cc1	2.3	-0.8	57.5*	-6.4	9.7	4.8	55.6*
COc1ccc(OC)c(NC(=O)NC2CCCc3ccccc32)c1 (stereo unspecified)	.	-11.7	-7.8	27.4	-4.2	-0.7	.
C[C@H]1CN([C@@H](C)CO)C(=O)Cc2cc(NC(=O)CCC(F)(F)F)ccc2O[C@H]1CN(C)S(=O)(=O)c1ccc(Cl)cc1	.	.	63.6*	-32.3	.	-2.0	69.2*
O=C(Nc1ccccc1Cl)c1cc(C2CCCN(C(=O)c3ccccc3)C2)on1 (stereo unspecified)	.	.	1.2	.	.	.	.
Cc1ccc(C(=O)NCCN2C3=NC[C@H](C(C)C)N3C[C@H]2Cc2ccc(O)cc2)cc1Br	-11.9	-15.9	56.6*	9.4	-2.2	19.0	40.2*
O=C(Nc1ccncc1)C1COc2ccccc2O1 (stereo unspecified)	6.3	2.9	-6.5	11.3	-23.1	13.8	.
COc1ccc2[nH]c3c(c2c1)CCN1C(=O)C(CC(=O)NCc2cccc(C(F)(F)F)c2)C[C@H](C(=O)N2CCCCC2)[C@@]31CCc1ccccc1 (stereo partly specified)	.	.	102.3*	9.9	.	.	90.0*
CCCCCCSc1ccc([C@H]2N[C@@](CC(C)C)(C(=O)OC)[C@H]3C(=O)N(C)C(=O)[C@@H]23)cc1OC	.	.	63.7*	6.3	-9.2	28.2	54.9*
Nc1cc2c(cc1Br)[nH]c(=O)c1ccccc12	.	.	77.0*	.	.	.	62.3*
CCCCNC(=O)Nc1ccc(C2SCCS2)cc1	.	-1.4	57.3*	0.5	-91.5	-30.8	-8.6
C=C(C)c1cccc(C(C)(C)NC(=O)N2CCC(C(N)=O)CC2)c1	-10.1	12.6	58.7*	8.0	4.1	3.5	7.2
CC(C)(C)OC(=O)N(CCc1ccccc1)Cc1ccccc1OCc1cccc(NC(=O)/C=C/c2ccccc2)c1	.	.	53.1*	.	.	.	43.2*
Cc1ccc(NC(=O)c2cc([N+](=O)[O-])ccc2NCc2cccnc2)cc1Cl	-7.0	.	67.8*	-2.2	-11.4	-11.0	40.5*
COCCNC(=O)c1cc2c(-c3ccc(Cl)cc3)nn(C)c2s1	-16.5	.	52.0*	6.8	-21.2	12.9	44.8*
Cc1ccc(S(=O)(=O)n2cnc(C)c2)cc1	.	.	22.8	0.2	6.0	-6.7	.
CS(=O)(=O)c1ccc(C(=O)OCC(=O)N2CCOCC2)cc1[N+](=O)[O-]	.	.	61.7*	.	.	.	59.2*
CCO[C@@H]1OC(C(=O)N2CCN(Cc3ccc4c(c3)OCO4)CC2)=C[C@H](C)[C@H]1CCCO	5.8	-1.7	53.0*	-2.4	19.7	20.3	-5.0
CCN1C(=O)[C@H]2[C@@H](c3ccc(-c4ccccc4)c(OC)c3)N[C@@](CC(C)C)(C(=O)OC)[C@H]2C1=O	.	.	57.4*	9.3	.	-4.7	40.4*
CCOc1cccc(/C=N/NC(=S)Nc2ccccc2[N+](=O)[O-])c1O	-81.6	-0.3	-18.1	-118.2	-50.3	26.8	.
Cc1[nH]c2ccccc2c1CCNC(=O)c1ccc2c(c1[N+](=O)[O-])C(=O)c1ccccc1C2=O	-4.7	.	23.8	-22.3	-44.4	-3.3	.
CCCC[C@@H](CNC)NC[C@H](NCCCCC1CCCCC1)C(C)C	.	-2.6	121.3	-6.4	-13.0	5.7	.
CCOC(=O)[C@H]1[C@H]2COc3ccc(Br)cc3[C@@H]2N2C(=O)c3cc(Br)ccc3NC(=O)[C@@]12C	.	.	62.7*	26.1	.	11.0	52.4*
C[C@H](CO)N1C[C@H](C)[C@@H](CN(C)Cc2ccncc2)Oc2c(NC(=O)C3CCCCC3)cccc2C1=O	.	.	2.1	4.9	.	-4.1	.
SMILES	APP transl inh	Hep lipid drop	H9c2 TAG inh	697 NFkB inh	aSyn 5UTR inh	Jurkat NFkB inh	H9c2 TAG conf
Cc1ccc(C2c3c(C)nn(-c4ccc([N+](=O)[O-])cc4)c3N=C3C(=O)Nc4ccccc4N32)cc1 (stereo unspecified)	-33.5	30.6	.	13.0	8.9	25.7	.
COc1ccc2nc3cc(Cl)ccc3c(C#N)c2c1	.	-6.0	-4.6	-7.4	-6.7	-0.2	.
COc1ccc(Nc2ccnc3ccccc23)cc1	9.6	.	3.7	4.2	-25.9	11.3	.
CCCC(=O)Nc1nc2nc(-c3ccccc3)cc(-c3ccccc3)n2n1	8.2	.	52.2*	32.1	16.6	6.8	35.7
COc1ccc(CNc2nc3ccccc3n2CCN2CCCCC2)cc1	-28.9	-4.2	5.9	-33.7	-22.0	-9.4	.
COc1cc(-c2nc3c(c(C)nn3-c3ccccc3)c3cc(OC)c(OC)cc23)ccc1O	-7.6	.	61.8*	-4.6	15.9	-21.5	58.5*
CCOc1ccc(S(=O)(=O)N(C)CC(=O)NC2CC2)cc1	.	19.7	-5.9	14.6	-8.9	-2.3	.
CO/N=C\CC(=O)Nc1ccc(Oc2ccccc2)cc1	68.5*	17.6	60.9*	-34.7	20.8	41.9	81.5*
COc1ccc2c(c1)[nH]c1c(=O)n(/N=C/C3C(C)C=C(C)CC3C)c(=O)[nH]c12 (stereo unspecified)	-2.9	8.4	85.3*	14.3	?	15.7	20.4
CCOC(=O)CSc1cccc2cccnc12	31.4	6.8	95.7*	-1.1	-36.0	10.0	40.7*
COc1cc(NC(=O)c2cc([N+](=O)[O-])ccc2NC(=O)CN2CCN(c3ccccn3)CC2)cc(OC)c1	.	-11.7	59.8*	21.0	50.1	-10.6	79.4*
NS(=O)(=O)c1ccc(NC(=O)c2cccc3cc4ccccc4nc23)cc1	.	.	7.9	.	.	.	.
COc1cc(OC)cc(-c2nc(-c3cccs3)no2)c1	-31.7	-18.0	-12.6	-21.8	-139.3	-59.2	.
Cc1ccc(S(=O)(=O)NCC(=O)OCC(=O)NC2CCCCC2)cc1	.	.	-11.9	10.6	.	0.4	.
O=C(CSc1cccc2cccnc12)Nc1ccc(S(=O)(=O)N2CCOCC2)cc1	.	0.0	72.4*	19.4	13.3	9.1	56.7*
Cc1ccc(C(=O)Nc2cc(C)c(OCC(=O)N3CCOCC3)c(C)c2)cc1	-48.0	37.4	63.2*	-53.2	-57.1	-27.1	41.6*
O=C(N/N=C/c1cn(-c2ccccc2)nc1-c1cc2ccccc2o1)c1cccnc1	-147.8	9.8	34.6	-93.4	22.8	-121.9	.
CC(=O)Oc1ccc(S(=O)(=O)c2ccc(OC(C)=O)cc2)cc1	-12.2	2.3	65.1*	-4.8	.	8.9	1.5
Cc1noc(C)c1S(=O)(=O)NC(=O)C1(C)CCN1C(=O)c1ccc(C2CCCCC2)cc1 (stereo unspecified)	.	.	-0.8	.	.	.	.
COc1cc(NC(=O)C2(C)CCCN2C)cc(OC)c1OC (stereo unspecified)	.	.	-3.7	.	.	.	.
CCCCSc1ccc2nc(-c3ccc(C#N)cc3)cn2c1	-37.0	.	.	-103.7	-127.8	-28.9	.
Cc1ccc(CS(=O)(=O)c2ccc(C(=O)N3CCCCC3)cc2[N+](=O)[O-])cc1	9.3	3.0	13.1	8.7	-39.4	10.8	.
